Screening results: PubChem, Johns Hopkins Ion Channel Center
This is a sample that favours compounds with a hit; in the whole collection about 3.7% have one here.
Kir21 inh – inhibitors of mouse Kir2.1 inward-rectifier potassium channel; Inward rectifier potassium channel 2 (Mus musculus), P35561; HEK293-Kir2.1, FluxOR thallium flux fluorescence; hits give low values; B-score at 10 µM; 0.85% of 310,000 active;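 active = fluorescence ratio B-score at or below minus 3 SD of library scores, with starting-brightness B-score within 2 SD, cut at about -4.2 in these data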;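 note: channel flux triggered by added potassium and thallium sulfate stimulus; B-score of peak minus minimum fluorescence over baseline after thallium stimulus; more negative B-score means stronger Kir2.1 block with less thallium influx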
Target sequence (P35561 whole entry, looked up): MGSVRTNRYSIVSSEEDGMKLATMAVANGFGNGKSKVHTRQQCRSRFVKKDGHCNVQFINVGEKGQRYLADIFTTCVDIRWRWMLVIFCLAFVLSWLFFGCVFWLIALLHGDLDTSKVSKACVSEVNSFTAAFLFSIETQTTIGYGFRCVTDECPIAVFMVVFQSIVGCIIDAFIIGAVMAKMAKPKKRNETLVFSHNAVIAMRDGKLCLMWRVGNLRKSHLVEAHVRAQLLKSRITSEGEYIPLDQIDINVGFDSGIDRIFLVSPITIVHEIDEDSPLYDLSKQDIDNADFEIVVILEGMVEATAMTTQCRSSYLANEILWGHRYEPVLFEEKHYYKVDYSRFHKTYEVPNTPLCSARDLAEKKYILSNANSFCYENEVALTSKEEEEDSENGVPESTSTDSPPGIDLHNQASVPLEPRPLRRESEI
KCNK3 block – human KCNK3 channel inhibitors, primary screen, CHO cells, FluxOR thallium flux, B-score. Potassium channel subfamily K member 3 (Homo sapiens), O14649. FluxOR fluorescence; hits give low values. B-score at 10 µM. 0.84% of 340,000 active. AID 602410, 2012;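 active = B-score under library mean minus 4 SD, starting fluorescence ratio at most library mean plus 5 SD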;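 note: more negative B-score means stronger inhibition of thallium flux through KCNK3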
hERG protect – hERG rescue from dofetilide block, primary screen, cell-based, CHO-hERG, FluxOR thallium flux, dofetilide IC70. dofetilide IC70 present. activation (rescue from dofetilide block), less the hit threshold, % at 10 µM. 0.51% of 310,000 active. AID 1511, 2009;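 active = activation above the mean of controls blocked by dofetilide plus 5 SD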;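 note: thallium influx through hERG after potassium depolarization seen as dye fluorescence rise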
KCNQ1 block – inhibitors of human KCNQ1 channel, primary screen, cell-based, thallium flux, high-throughput. CHO-K1 KCNQ1, FluxOR thallium flux fluorescence; hits give high values. Potassium voltage-gated channel subfamily KQT member 1 (Homo sapiens), P51787. 1.3% of 310,000 active. B-score at 10 µM. AID 2642, 2010;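 active = compounds whose thallium flux B-score, printed positive for inhibition, exceeds three library SD while starting fluorescence stays within three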;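 note: channel opened by potassium depolarization with thallium stimulus after 20 min compound exposure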
KCNQ1 pot – potentiators or activators of KCNQ1 channel, primary screen, cell-based, thallium flux, high-throughput; Potassium voltage-gated channel subfamily KQT member 1 (Homo sapiens), P51787; CHO-K1 KCNQ1, thallium flux FluxOR fluorescence; hits give high values; B-score at 10 µM; 0.35% of 310,000 active;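 active = fluorescence ratio B-score, a plate-corrected score, at least three library SD, with initial intensity B-score within 5 SD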
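System: CHO-K1 cells stably expressing KCNQ1 / Medium: assay buffer for compound exposure, DMSO matched across wells / Reagent: thallium- and potassium-containing depolarizing buffer / Compound: one concentration, matched DMSO / Incubation: 20 min compound pretreatment at room temperature / Measured by: kinetic FluxOR fluorescence, 10 s baseline plus 110 s post-stimulus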
KCNK9 block – KCNK9 potassium channel inhibitors, primary screen, HEK293 cells, thallium flux. Potassium channel subfamily K member 9 (Homo sapiens), Q9NPC2. FluxOR thallium flux fluorescence; hits give low values. B-score at 10 µM. 1.2% of 310,000 active. AID 488922, 2010;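 active = ratio B-score over 3 SD below the library mean, with starting fluorescence within 5 SD of its mean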;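 note: negative B-score means less thallium flux so channel inhibition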
KCNK9 inh conf – KCNK9 potassium channel inhibitors, confirmation, HEK293 cells, thallium flux, duplicate; shares compounds with KCNK9 block; FluxOR thallium flux fluorescence; inhibition, % at 10 µM; 43% of 4,900 active; AID 492992, 2010;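 active = thallium signal inhibited by more than 5 SD of the compound-free buffer control wells, on both duplicate plates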
Kir21 sel – mouse Kir2.1 channel inhibition, confirmation, selectivity assay for KCNK9 modulator project, cell-based, HEK293, thallium flux | AID 492993, 2010 | inhibition, % at 10 µM | shares compounds with KCNK9 block | 4% of 4,900 active | Kir2.1 cells, FluxOR thallium flux fluorescence;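 active = thallium signal drop more than 5 SD beyond the mean of the no-compound control wells, seen in both duplicate plates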;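 note: signal is fluorescence rise after thallium addition divided by baseline fluorescence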
HEK293 Tl ctr – thallium flux in non-induced HEK293 cells, confirmation, counter-screen for KCNK9 inhibitor project, cell-based, second counter screen, non-induced KCNK9-HEK293. inhibition, % at 10 µM. FluxOR thallium flux. shares compounds with KCNK9 block. 40% of 4,900 active;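 active = thallium signal drop beyond 5 SD of the untreated control mean, on both duplicate plates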
Large screens that a line does not name were inactive (follow-up assays come after a bar, where shown).

O=C(NCCCCc1ccccc1)C12CN(Cc3ccccc3)CC1C(c1cccc([N+](=O)[O-])c1)=NO2 (stereo not given)	none | KCNK9 inh conf inactive | Kir21 sel inactive | HEK293 Tl ctr inactive
COc1ccc(C(=O)NC2CCc3ccccc32)cc1OC1CCN(C(C)C)CC1 (stereo not given)	none
CCOc1ccc(NC(=O)CN(C)C(=O)c2ccc(OCC(=O)N3CCOCC3)c(OC)c2)cc1OCC	none (no result: Kir21 inh, hERG protect, KCNQ1 block, KCNQ1 pot, KCNK9 block)
O=C(N/N=C/c1ccc[nH]1)c1ccc(O)cc1	none
COc1cc2nc(Nc3ccc(C)c(Cl)c3)nc(N)c2cc1OC	KCNK9 block -15.6 | KCNK9 inh conf inactive | Kir21 sel inactive | HEK293 Tl ctr inactive
CSc1ccc(C(=O)C2CCCN(Cc3cccc4nccnc34)C2)cc1 (stereo not given)	none | KCNK9 inh conf inactive | Kir21 sel inactive | HEK293 Tl ctr inactive
CCOC(=O)/C(=N\Nc1cccc(C(F)(F)F)c1)N(CCOC)CCOC	KCNK9 block -8.3 | KCNK9 inh conf 44% | Kir21 sel inactive | HEK293 Tl ctr 34%
CC(C)N(CCNC(=O)C1CCCN(c2ncnc3c2nc2n3CCCCC2)C1)Cc1ccccc1 (stereo not given)	none
Cc1ccc(C)c(N2CCN(C(=O)C3CCN(c4nc(C)cc(C)n4)CC3)CC2)c1	none
CCN(CC(=O)NCc1cccs1)C(=O)Cc1ccc(Cl)c(Cl)c1	none (no result: Kir21 inh, hERG protect, KCNQ1 block, KCNQ1 pot, KCNK9 block)
CNCCCOc1ccc(C)cc1Br	none
COc1cc(CN2CCc3c([nH]c4ccccc34)C2)cc(OC)c1	Kir21 inh -4.2, KCNK9 block -8.1 | KCNK9 inh conf 39% | Kir21 sel inactive | HEK293 Tl ctr inactive
Cc1cc(C(=O)NNC(=O)c2ccc(C(F)(F)F)cc2)no1	none
COc1ccc(-c2c([C@H]3[C@@H]4C=CCC[C@@]4(C)C(=O)N3Cc3ccccc3)ccc3ccccc23)cc1OC	none | KCNK9 inh conf inactive | Kir21 sel inactive | HEK293 Tl ctr inactive
CCCCOn1c(C)c(C(=O)OCC)c2c3nonc3ccc21	KCNK9 block -8.41 | KCNK9 inh conf 33.0% | Kir21 sel inactive | HEK293 Tl ctr 31.5%
CCn1c(C)c(C(C)=O)c(N2CCCCC2)nc1=S	none
c1ccc(CN2CCC(N3CCN(Cc4ccc5c(c4)OCO5)CC3)CC2)cc1	none
CCN(CC)c1ccc(/C=N/N2CCN(Cc3ccccc3)CC2)c(O)c1	none | KCNK9 inh conf inactive | Kir21 sel inactive | HEK293 Tl ctr inactive
O=C(c1cnc(Cl)c(Cl)c1)N1CCC(Cc2ccccc2)CC1	none | KCNK9 inh conf inactive | Kir21 sel inactive | HEK293 Tl ctr inactive
Cc1ccc(O)c(C2=NNC(c3ccc(Cl)cc3)C2)c1 (stereo not given)	none
O=C(COC(=O)c1n[nH]c2ccccc12)NCCc1ccccc1	none (no result: Kir21 inh, hERG protect, KCNQ1 block, KCNQ1 pot, KCNK9 block)
CN(C(=O)COc1cc(=O)n(C)c2ccccc12)c1ccc(Cl)cc1	none
CCc1ccc(/C=C2\Oc3cc(OS(C)(=O)=O)ccc3C2=O)cc1	none
CC1CN(c2cc(-c3ccccc3)c3ccccc3n2)CC(C)O1 (stereo not given)	none | KCNK9 inh conf inactive | Kir21 sel inactive | HEK293 Tl ctr inactive
Cc1cccc(C)c1NC(=O)/C(=C/c1ccco1)c1ccccc1	none
O=C(NCc1cccs1)C1CCC(=O)N(Cc2cccc(C(F)(F)F)c2)C1 (stereo not given)	none
Cc1cc(C(=O)NCc2cc(F)cc3c2OCOC3)nn1C	none
COc1ccccc1-n1c2nc3ccccc3nc2c2c(=O)n(-c3cc(C)cc(C)c3)cnc21	KCNK9 block -8.5 | KCNK9 inh conf inactive | Kir21 sel inactive | HEK293 Tl ctr 25%
CCOc1ccc(N(CC(=O)N/N=C(\C)c2cccc(NC(C)=O)c2)S(=O)(=O)c2ccccc2)cc1	none
CCc1nc(SCC(=O)Nc2ccc(Br)cn2)n[nH]1	none
CCC(C(=O)NCCCN1CCCCCC1)n1nc(C)c2sc3ccccc3c2c1=O (stereo not given)	none
CCCCn1c(SCC(=O)c2ccccc2)nc2ccsc2c1=O	KCNK9 block -16 | KCNK9 inh conf 30% | Kir21 sel inactive | HEK293 Tl ctr 28%
CSc1ccc(CN(C)C(=O)c2cccc(S(=O)(=O)N3CCN(Cc4ccccc4)CC3)c2)cc1	KCNQ1 block 9 | KCNK9 inh conf inactive | Kir21 sel inactive | HEK293 Tl ctr inactive
CCOC(=O)c1c(C)[nH]c(C(=O)Cn2c(=O)c3c(ncn3CC)n(Cc3ccccc3)c2=O)c1C	none | KCNK9 inh conf inactive | Kir21 sel inactive | HEK293 Tl ctr inactive
COc1cccc(-n2cc(CN(C)Cc3nc(Cc4ccccc4)no3)cn2)c1	none | KCNK9 inh conf inactive | Kir21 sel inactive | HEK293 Tl ctr inactive
COCCNC(=O)CCc1nnc2ccc(N3CCC(C)CC3)nn12	none
CCN1C(=O)/C(=C\c2ccncc2)SC1=Nc1ccc(C)c(C)c1	none | KCNK9 inh conf inactive | Kir21 sel inactive | HEK293 Tl ctr inactive
O=C(CCc1ccccc1)N1CCCC(Nc2ccc(F)cc2)C1 (stereo not given)	none | KCNK9 inh conf inactive | Kir21 sel inactive | HEK293 Tl ctr inactive
Cc1cc2c(cc1C)N(C(=O)CSC1=NCCS1)C(C)(C)c1ssc(=S)c1-2	KCNK9 block -8.58 | KCNK9 inh conf 50.0% | Kir21 sel inactive | HEK293 Tl ctr 31.0%
O=C1/C(=C\c2ccccc2)SC(=S)N1CCC(=O)N1CCCCC1CCO (stereo not given)	none
COc1ccccc1-c1nnc(SC/C(O)=C(\C#N)c2nc3ccccc3[nH]2)n1C1CCCCC1	KCNK9 block -12 | KCNK9 inh conf 72.5% | Kir21 sel inactive | HEK293 Tl ctr inactive
